Laboratory results from article PMC5346463 (Anticancer research, 2014).
Converted amounts (≈) assume the structure as drawn.

Experiments:
[1] = Cytotoxicity, sulforhodamine B; format: cell-based; details: human, MDA-MB-231 cells
Summary of the method: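 MDA-MB-231 cells (DMEM high glucose, 10% FBS, antibiotic/antimycotic) plated at 5,000 cells/well and left to adhere overnight at normoxia. Pre-incubated 1 h with titrated test compound, then cultured at normoxia (21% O2, 5% CO2) or hypoxia (1% O2, 5% CO2). SRB stain after 96 h, OD read at 540 nm. IC50 given as mean±SEM, n=3.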

[2] = system: HIF1A; assay: Quantitative real-time PCR, HIF1A mRNA in MDA-MB-231 cells; format: cell-based; details: 10 μM, 8 h, normalized to Cyclophilin A, n=3
Summary of the method: (§1)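 MDA-MB-231 cells seeded at 3.5×10^5/well in six-well plates overnight. Treated 8 h with 10 μM test compound in medium under hypoxia (1% O2) or normoxia; controls got medium with […] DMSO. Total RNA isolated and reverse-transcribed. SYBR Green qPCR run with 40 ng cDNA/well, normalised to Cyclophilin A, n=3.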

[3] = system: VEGF; assay: Quantitative real-time PCR, VEGF mRNA in MDA-MB-231 cells; format: cell-based; details: 10 μM, 8 h, normalized to Cyclophilin A, n=3
Summary of the method: as §1

[4] = system: PHD3; assay: Quantitative real-time PCR, PHD3 mRNA in MDA-MB-231 cells; format: cell-based; details: 10 μM, 8 h, normalized to Cyclophilin A, n=3
Summary of the method: as §1

[5] = Aqueous solubility, miniaturized shake-flask with LC-MS/MS; format: physicochemical; details: for Solubility: room temperature
Summary of the method: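 Test compound (1.0 mg) shaken in 1 mL water or pH 7.0 phosphate buffer for 24 h at 450 rpm, room temperature. Suspension spun at 10,000 RPM for 15 min. Supernatant quantified by ESI LC-MS/MS on a PFP column using a 0.1% formic acid/MeOH gradient at 0.4 mL/min.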

[6] = system: HIF-1α; assay: Western blot of HIF-1α protein expression in MDA-MB-231 cells; format: cell-based; details: hypoxic conditions (1% oxygen)

Structure (SMILES) | IC50 at 96 h [1] [nM] | HIF1A expression (qPCR) ([2]; hypoxia (1% oxygen)) | HIF1A expression level (qPCR) ([2]; normoxia) | VEGF expression (qPCR) ([3]; hypoxia (1% oxygen)) | VEGF expression level (qPCR) ([3]; normoxia) | PHD3 mRNA level (qPCR) ([4]; hypoxia (1% oxygen)) | PHD3 mRNA level (qPCR) ([4]; normoxia) | Solubility ([5]; Buffer pH 7.0, 24 h shaking) [µg/mL] | Solubility ([5]; Water, 24 h shaking) [µg/mL] | Aqueous solubility ([5]; buffer pH 7.0) [µg/mL] | Aqueous solubility ([5]; water) [µg/mL] | HIF-1α protein accumulation under hypoxic stress (western blot) [6]
C[C@H]1O[C@@H](O[C@H]2[C@@H](O)C[C@H](O[C@H]3[C@@H](O)C[C@H](O[C@H]4CC[C@@]5(C)[C@H](CC[C@@H]6[C@@H]5C[C@@H](O)[C@]5(C)[C@@H](C7=CC(=O)OC7)CC[C@]65O)C4)O[C@@H]3C)O[C@@H]2C)C[C@H](O)[C@@H]1O [Digoxin] | 250 ± 50 |  |  |  |  |  |  |  |  |  |  | 
CC(=O)O[C@@]12CO[C@@H]1C[C@H](O)[C@@]1(C)C(=O)[C@H](O)C3=C(C)[C@@H](OC(=O)[C@H](O)[C@@H](NC(=O)OC(C)(C)C)c4ccccc4)C[C@@](O)([C@@H](OC(=O)c4ccccc4)[C@H]21)C3(C)C [Docetaxel] | < 5 |  |  |  |  |  |  |  |  |  |  | 
OCc1ccc(-c2nn(Cc3ccccc3)c3ccccc23)o1 [YC-1, 3-(5′-hydroxymethyl-2′-furyl)-1-benzyl indazole] |  | remained repressed | significantly reduced | remained repressed | significantly reduced | insignificant | enhancement of PHD3 mRNA levels | 0.94 (≈ 3.09 µM) | 1.241 (≈ 4.08 µM) | 0.9 | 1.2 | not inhibited
